Test results: ChEMBL document CHEMBL4364260, “Discovery of Ziresovir as a Potent, Selective, and Orally Bioavailable Respiratory Syncytial Virus Fusion Protein Inhibitor” (J Med Chem, 2019)

What was measured:
[1] = Antiviral activity against Human respiratory syncytial virus A strain Long infected in human Hep2 cells assessed as reduction in virus induced cytopathic effect in presence of 10% FBS after 5 days by CCK-8 assay; format: functional, cell-based; settings: HEp-2, 120 h
How it was run: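 HEp-2 cells seeded at 6000/well and infected the next day at MOI 0.02, a dose that gives about 90% CPE by day 5. Serial compound dilutions were present throughout, in standard medium with 10% FBS. Viability was read by CCK-8 at day 5, and EC50 is the concentration that cuts CPE by 50%.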

[2] = Therapeutic index, ratio of CC50 of human Hep2 cells to EC50 for antiviral activity against human respiratory syncytial virus long strain infected in human Hep2 cells after 5 days by CCK-8 assay; format: toxicity, cell-based; settings: HEp-2 cells, read-out: Ratio CC50/EC50
How it was run: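 TI is CC50 over EC50. CC50 comes from uninfected HEp-2 cells; EC50 from 50% reduction of RSV Long CPE in HEp-2 cells (MOI 0.02, 5 days). Both were read by CCK-8 viability.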

[3] = Cytotoxicity against human Hep2 cells assessed as reduction in cell viability after 5 days by CCK-8 assay; format: cell-based; settings: HEp-2 cells
How it was run: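 Uninfected HEp-2 cells (6000/well) were incubated 5 days with serially diluted compound. Viability was read by CCK-8, and CC50 is the concentration toxic to 50% of cells.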

[4] = AUC (0 to 24 hrs) in Wistar-Han rat at 10 mg/kg, po administered as single dose via gavage and measured up to 24 hrs by LC/MS/MS analysis; format: ADME, organism-based; design: dose 10 mg/kg, time < 24 hr, route oral; settings: in vivo
How it was run: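 Single-dose PK in male Wistar-Han rats at 2 mg/kg iv or 10 mg/kg po, as a solution in 5% DMSO, 40% PEG400 and 55% 0.9% sodium chloride.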

[5] = Volume of distribution at steady state in Wistar-Han rat at 2 mg/kg, iv or 10 mg/kg, po administered as single dose via gavage and measured up to 24 hrs by LC/MS/MS analysis; format: ADME, organism-based; settings: in vivo, read-out: Vdss
How it was run: (§1)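 Male Wistar-Han rats, single dose, 2 mg/kg iv and 10 mg/kg po, run by standard procedures.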

[6] = Plasma clearance in Wistar-Han rat at 2 mg/kg, iv or 10 mg/kg, po administered as single dose via gavage and measured up to 24 hrs by LC/MS/MS analysis; format: ADME, organism-based; how it was run: as §1
[7] = Half-life in Wistar-Han rat at 2 mg/kg, iv administered as single dose and measured up to 24 hrs by LC/MS/MS analysis; format: ADME, organism-based; settings: in vivo; how it was run: as §1
[8] = Oral bioavailability in Wistar-Han rat at 10 mg/kg administered as single dose via gavage and measured up to 24 hrs by LC/MS/MS analysis; format: ADME, organism-based; settings: in vivo; how it was run: as §1

AUC(0-t) at 24 h [4] [ng·h/mL] | Vd [5] [L/kg] | clearance [6] [mL/min/kg] | half-life [7] [h] | bioavailability [8] [%] | SMILES | EC50 [1] [nM] | selectivity ratio at 120 h [2] | CC50 at 120 h [3] [nM]
– | – | – | – | – | Cc1ccc2c(c1)S(=O)(=O)CCN(c1cc(NCC3(N)COC3)c3ccccc3n1)C2 | 74 | 1280 | 95000
– | – | – | – | – | NC1(CNc2cc(N3CCS(=O)(=O)c4ccccc4C3)nc3ccc(CO)cc23)COC1 | 2 | > 50000 | > 100000
– | – | – | – | – | NC1(CNc2nc(N3CCS(=O)(=O)c4ccccc4C3)nc3ccccc23)COC1 | 20 | > 5000 | > 100000
442 | 4.1 | 51 | 1.7 | 13 | Cc1ccc2nc(N3CCS(=O)(=O)c4ccccc4C3)cc(NCC3(N)COC3)c2c1 | 2 | > 50000 | > 100000
– | – | – | – | – | Cc1ccc2nc(N3CCS(=O)(=O)c4ccc(O)cc4C3)cc(NCC3(N)COC3)c2c1 | 0.8 | > 125000 | > 100000
– | – | – | – | – | Cc1ccc2c(c1)S(=O)(=O)CCN(c1cc(NCC3(N)COC3)c3cc(C)ccc3n1)C2 | 5 | 18200 | 91000
– | – | – | – | – | Cc1cc2c(NCC3(N)COC3)cc(N3CCS(=O)(=O)c4ccccc4C3)nc2c(F)c1F | 510 | 104 | 53000
– | – | – | – | – | NC1(CNc2cc(N3CCS(=O)(=O)c4ccccc4C3)nc3ccc(Cl)cc23)COC1 | 34 | 2560 | 87000
– | – | – | – | – | CC(C)(O)c1ccc2nc(N3CCS(=O)(=O)c4ccccc4C3)cc(NCC3(N)COC3)c2c1 | > 100000 | < 1 | > 100000
– | – | – | – | – | Cc1ccc2nc(N3CCS(=O)(=O)c4ccccc4C3)nc(NCC3(N)CC3)c2c1 | 4 | 3250 | 13000
– | – | – | – | – | COc1cccc2c1S(=O)(=O)CCN(c1cc(NCC3(N)COC3)c3cc(C)ccc3n1)C2 | 350 | > 286 | > 100000
– | – | – | – | – | COc1ccc2c(c1)S(=O)(=O)CCN(c1cc(NCC3(N)COC3)c3cc(C)ccc3n1)C2 | 1 | 92000 | 92000
– | – | – | – | – | COc1ccc2c(c1)S(=O)(=O)CCN(c1cc(NCC3(N)COC3)c3ccccc3n1)C2 | 8 | > 12500 | > 100000
– | – | – | – | – | Cc1cc2c(NCC3(N)COC3)cc(N3CCS(=O)(=O)c4ccccc4C3)nc2cc1F | 21 | 3050 | 64000
– | – | – | – | – | Cc1ccc2nc(N3CCS(=O)(=O)c4c(F)cccc4C3)cc(NCC3(N)COC3)c2c1 | 3 | 11700 | 35000
– | – | – | – | – | Cc1ccc2nc(N3CCS(=O)(=O)c4ccccc4C3)nc(NCC3(N)CCC3)c2c1 | 100 | 210 | 21000
– | – | – | – | – | Cc1ccc2cc(N3CCS(=O)(=O)c4ccccc4C3)nc(NCC3(N)COC3)c2c1 | 220 | 370 | 81000
– | – | – | – | – | COc1ccc2c(c1)CN(c1cc(NCC3(N)COC3)c3cc(C)ccc3n1)CCS2(=O)=O | 3 | 30000 | 90000
– | – | – | – | – | Cc1ccc2nc(N3CCS(=O)(=O)c4ccccc4C3)nc(NCC(C)(C)N)c2c1 | 16 | 1250 | 20000
– | – | – | – | – | Cc1ccc2nc(N3CCS(=O)(=O)c4ccccc4C3)cc(NCC3(N)COC3)c2c1F | 23 | 4040 | 93000
– | – | – | – | – | Cc1ccc2nc(N3CCS(=O)(=O)c4ccc(F)cc4C3)cc(NCC3(N)COC3)c2c1 | 72 | 1290 | 93000
– | – | – | – | – | Cc1ccc2nc(N3CCS(=O)(=O)c4cc(Cl)ccc4C3)cc(NCC3(N)COC3)c2c1 | 27 | 560 | 15000
– | – | – | – | – | NC1(CNc2cc(N3CCS(=O)(=O)c4ccccc4C3)cc3ccccc23)COC1 | > 31600 | < 2 | 71000
– | – | – | – | – | NC1(CNc2cc(N3CCS(=O)(=O)c4ccccc4C3)nc3ccncc23)COC1 | 12 | 8250 | 99000
– | – | – | – | – | Cc1ccc2nc(N3CCS(=O)(=O)c4cc(F)ccc4C3)cc(NCC3(N)COC3)c2c1 | 10 | 7900 | 79000
